Measured values of several laboratories.
Each line is one published result; the experiments were not run side by side.
Target: Protein-tyrosine kinase 2-beta (PTK2B, Homo sapiens, UniProt Q14289)

Structure (SMILES) | read-out | technique | concentration | remaining binding [%]
O=C(NCC1CCOCC1)c1n[nH]cc1NC(=O)c1c(F)cccc1F | binding | competition with immobilised ligand | 1 µM | 100
Cc1cnn2ncc(-c3ccnc(N(C)C)n3)c2c1 | binding | – | 1 µM | 100
c1cncc(-c2cccc(Nc3nccc(NC4CCCCC4)n3)c2)c1 | binding | competition with immobilised ligand | 10 µM | 63
COc1cnc(Nc2cccc(S(N)(=O)=O)c2)nc1N1CCN(c2ccccc2)C(=O)C1 | binding | competition with immobilised ligand | 1 µM | 100
CC(=O)c1c(NS(C)(=O)=O)c2cc(-c3ccc(Cl)cc3)c(-c3ccc(Cl)cc3Cl)nc2n(C)c1=O | cell-free assay | competition with immobilised ligand | 1 µM | 100
CN(C)c1nccc(-c2cnc3ncccn23)n1 | binding | – | 1 µM | 92
Cc1cnc(Nc2ccc(C(=O)N3CCC(N4CCCC4)CC3)cc2)nc1-c1cc2ccccc2s1 | binding | competition with immobilised ligand | 1 µM | 28
Cc1c[nH]c2nccc(Oc3c(F)cc(Nc4cc(Cl)nc(N)n4)cc3F)c12 | cell-free assay | competition with immobilised ligand | 0.1 µM | 90
CN(c1nccc(-c2cnn3ncccc23)n1)C1CC1 | binding | – | 1 µM | 100
COc1cnc(Nc2cccc(S(N)(=O)=O)c2)nc1N1CCN(c2ccccc2)CC1 | binding | competition with immobilised ligand | 1 µM | 89
O=C(c1ccc(Nc2nccc(-c3cc4ccccc4s3)n2)cc1)N1CCC(N2CCCC2)CC1 | binding | competition with immobilised ligand | 1 µM | 81
CN(CCCC(F)(F)F)c1nccc(-c2cnn3ncccc23)n1 | binding | – | 1 µM | 100
CO[C@H]1CC[C@H](CNc2ccc(S(=O)(=O)NC(=O)c3ccc(N4CCN(CC5=C(c6ccc(Cl)cc6)CC(C)(C)CC5)CC4)cc3Oc3cnc4[nH]ccc4c3)cc2[N+](=O)[O-])CC1 | cell-free assay | competition with immobilised ligand | 1 µM | 87
C[C@H]1CCN(c2nccc(-c3cnn4ncccc34)n2)C1 | binding | – | 1 µM | 100
FC(F)(F)Oc1cccc(-c2cnc3ccc(-c4ccncc4)nn23)c1 | cell-free assay | competition with immobilised ligand | 5 µM | 76
CC(C)CC(=O)N1CCc2nc(-c3ccc(Br)cc3)nc(N(C)Cc3ccccc3)c2C1 | cell-free assay | competition with immobilised ligand | 0.1 µM | 100
Nc1ncc2c(n1)-c1c([nH]c3ccc(C#CC4CC4)cc13)CCCC2 | binding | competition with immobilised ligand | 1 µM | 98
Cn1cc(Cl)c2c(Oc3c(F)cc(Nc4cc(Cl)nc(N)n4)cc3F)ccnc21 | cell-free assay | competition with immobilised ligand | 0.1 µM | 100
N[C@H]1CCN(c2nccc(-c3cnn4ncccc34)n2)C1 | binding | – | 1 µM | 100
CS(=O)(=O)c1cc(C2(NC(=O)c3cncc4c3cnn4-c3ccc(F)cc3)CC2)ccn1 | cell-free assay | competition with immobilised ligand | 1 µM | 100
O=C(c1ccc(Nc2ncc(Cl)c(-c3cc4ccccc4s3)n2)cc1)N1CCC(N2CCCC2)CC1 | binding | competition with immobilised ligand | 1 µM | 40
